Reference: ChEMBL document CHEMBL1140994, “Ranking the selectivity of PubChem screening hits by activity-based protein profiling: MMP13 as a case study” (Bioorg Med Chem, 2009)
Activity calls are given as the source filed them. The calls are words filed in the database; no cut-off is given here.

Experiments:
[1] = target: Endoplasmic reticulum aminopeptidase 1 (Homo sapiens) (UniProt Q9NZ08); assay: Inhibition of human recombinant PILS-AP at 200 uM by HxBPyne probe-based competitive activity based protein profiling assay in presence of 5 uM HxBpane competitor
In short: (§1)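 Recombinant enzyme at 0.5 μM final in mouse liver soluble proteome (1 mg protein/mL in PBS). HxBPyne probe cocktail 0.5 μM total final, with inhibitor 200 μM or DMSO. Preincubated 30 min on ice, then UV 365 nm for 1 h on ice. Rhodamine-azide click chemistry, 1 h RT in dark. SDS-PAGE with in-gel fluorescence; band intensity given as % of DMSO control.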

[2] = target: Matrix metalloproteinase-15 (Homo sapiens) (UniProt P51511); assay: Inhibition of human recombinant MMP15 at 200 uM by HxBPyne probe-based competitive activity based protein profiling assay in presence of 5 uM HxBpane competitor; in short: as §1
[3] = target: T1, Matrix metalloproteinase-9 (Homo sapiens, UniProt P14780); assay: Inhibition of human recombinant MMP9 at 200 uM by HxBP-Rh probe-based competitive activity based protein profiling assay in presence of 200 uM HxBP-alkyne
In short: (§2)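 Enzyme 0.5 μM final, in PBS (ADAMTS4, neprilysin) or in 1 mg/mL mouse liver soluble proteome (MMP9). HxBP-Rh probe 0.5 μM final with 200 μM inhibitor or DMSO. Preincubated 30 min on ice, UV 365 nm 1 h on ice. Deglycosylated with PNGase F, then SDS-PAGE with fluorescence scanning. Activity given relative to DMSO control.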

[4] = target: Stromelysin-1 (Homo sapiens) (UniProt P08254); assay: Inhibition of human recombinant MMP3 at 200 uM by HxBPyne probe-based competitive activity based protein profiling assay in presence of 5 uM HxBpane competitor; in short: as §1
[5] = target: Disintegrin and metalloproteinase domain-containing protein 12 (Homo sapiens) (UniProt O43184); assay: Inhibition of human recombinant ADAM12 at 200 uM by HxBPyne probe-based competitive activity based protein profiling assay in presence of 200 uM HxBpane competitor
In short: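 Metalloprotease at 1.6 μM final in PBS, without liver proteome. HxBPyne probe cocktail 20 μM final, with inhibitor 200 μM or DMSO. Preincubated 30 min on ice, then irradiated 365 nm for 1 h on ice. Rhodamine-azide click chemistry, then SDS-PAGE and in-gel fluorescence scanning. Integrated band intensity expressed as % of DMSO control.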

[6] = target: Macrophage metalloelastase (Homo sapiens) (UniProt P39900); assay: Inhibition of human recombinant MMP12 at 200 uM by HxBPyne probe-based competitive activity based protein profiling assay in presence of 5 uM HxBpane competitor; in short: as §1
[7] = target: Matrix metalloproteinase-14 (Homo sapiens) (UniProt P50281); assay: Inhibition of human recombinant MMP14 at 200 uM by HxBPyne probe-based competitive activity based protein profiling assay in presence of 5 uM HxBpane competitor; in short: as §1
Neutrophil collagenase = Neutrophil collagenase (Homo sapiens, UniProt P22894); assay: Inhibition of human recombinant MMP8 at 200 uM by HxBPyne probe-based competitive activity based protein profiling assay in presence of 5 uM HxBpane competitor; in short: as §1
[8] = target: Interstitial collagenase (Homo sapiens) (UniProt P03956); assay: Inhibition of human recombinant MMP1 at 200 uM by HxBPyne probe-based competitive activity based protein profiling assay in presence of 5 uM HxBpane competitor; in short: as §1
[9] = target: T2, Disintegrin and metalloproteinase domain-containing protein 8 (Homo sapiens) (UniProt P78325); assay: Inhibition of human recombinant ADAM8 at 200 uM by HxBPyne probe-based competitive activity based protein profiling assay in presence of 5 uM HxBpane competitor; in short: as §1
T2 sequence (whole entry): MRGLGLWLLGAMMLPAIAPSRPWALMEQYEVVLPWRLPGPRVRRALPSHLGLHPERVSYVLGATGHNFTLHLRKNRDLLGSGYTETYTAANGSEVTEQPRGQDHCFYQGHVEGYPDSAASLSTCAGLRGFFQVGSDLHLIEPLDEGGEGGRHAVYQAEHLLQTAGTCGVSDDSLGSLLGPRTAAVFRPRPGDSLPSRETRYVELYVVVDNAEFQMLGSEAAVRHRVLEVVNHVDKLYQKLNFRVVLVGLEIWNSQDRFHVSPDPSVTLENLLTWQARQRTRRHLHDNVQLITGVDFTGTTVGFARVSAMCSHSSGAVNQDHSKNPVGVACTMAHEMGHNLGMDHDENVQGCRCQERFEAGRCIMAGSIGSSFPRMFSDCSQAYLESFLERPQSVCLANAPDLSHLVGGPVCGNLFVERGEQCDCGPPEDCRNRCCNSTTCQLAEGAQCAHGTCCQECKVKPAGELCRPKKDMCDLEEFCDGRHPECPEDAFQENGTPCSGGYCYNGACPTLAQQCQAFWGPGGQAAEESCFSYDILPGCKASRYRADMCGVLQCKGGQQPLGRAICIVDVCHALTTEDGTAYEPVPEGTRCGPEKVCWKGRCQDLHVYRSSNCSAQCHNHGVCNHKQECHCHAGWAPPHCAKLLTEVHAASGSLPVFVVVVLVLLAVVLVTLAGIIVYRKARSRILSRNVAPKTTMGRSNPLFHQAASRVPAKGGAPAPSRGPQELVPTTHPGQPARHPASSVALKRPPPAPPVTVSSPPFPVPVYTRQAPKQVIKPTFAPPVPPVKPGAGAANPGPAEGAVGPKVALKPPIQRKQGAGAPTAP

[10] = target: Stromelysin-2 (Homo sapiens) (UniProt P09238); assay: Inhibition of human recombinant MMP10 at 200 uM by HxBPyne probe-based competitive activity based protein profiling assay in presence of 5 uM HxBpane competitor; in short: as §1
[11] = target: Disintegrin and metalloproteinase domain-containing protein 10 (Homo sapiens) (UniProt O14672); assay: Inhibition of human recombinant ADAM10 at 200 uM by HxBPyne probe-based competitive activity based protein profiling assay in presence of 5 uM HxBpane competitor; in short: as §1
[12] = target: A disintegrin and metalloproteinase with thrombospondin motifs 4 (Homo sapiens) (UniProt O75173); assay: Inhibition of human recombinant ADAMTS4 at 200 uM by HxBP-Rh probe-based competitive activity based protein profiling assay in presence of 200 uM HxBP-alkyne; in short: as §2
[13] = target: T1, Matrix metalloproteinase-9; assay: Inhibition of human recombinant MMP9 by fluorogenic substrate assay
In short: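 Enzyme (MMP8 6 nM, MMP9 2 nM, MMP13 1.5 nM final) preincubated with inhibitor 30 min in 50 mM HEPES pH 7.5, 10 mM CaCl2, 0.05% Brij-35, at RT. Mca-PLGL-Dpa-AR-NH2 added at 5 μM; fluorescence (ex 328/em 393 nm) read each minute for 10 min. Initial rates by linear least squares; IC50 from variable-slope sigmoidal fit. Triplicate; mean with 95% CI.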

Collagenase 3 = Collagenase 3 (Homo sapiens, UniProt P45452); assay: Inhibition of human recombinant MMP13 by HxBPyne probe-based competitive activity based protein profiling assay
[14] = target: Endoplasmic reticulum aminopeptidase 2 (Homo sapiens) (UniProt Q6P179); assay: Inhibition of human recombinant L-RAP at 200 uM by HxBPyne probe-based competitive activity based protein profiling assay in presence of 5 uM HxBpane competitor; in short: as §1
Endoplasmic reticulum aminopeptidase 2 (Homo sapiens), sequence (Q6P179 whole entry): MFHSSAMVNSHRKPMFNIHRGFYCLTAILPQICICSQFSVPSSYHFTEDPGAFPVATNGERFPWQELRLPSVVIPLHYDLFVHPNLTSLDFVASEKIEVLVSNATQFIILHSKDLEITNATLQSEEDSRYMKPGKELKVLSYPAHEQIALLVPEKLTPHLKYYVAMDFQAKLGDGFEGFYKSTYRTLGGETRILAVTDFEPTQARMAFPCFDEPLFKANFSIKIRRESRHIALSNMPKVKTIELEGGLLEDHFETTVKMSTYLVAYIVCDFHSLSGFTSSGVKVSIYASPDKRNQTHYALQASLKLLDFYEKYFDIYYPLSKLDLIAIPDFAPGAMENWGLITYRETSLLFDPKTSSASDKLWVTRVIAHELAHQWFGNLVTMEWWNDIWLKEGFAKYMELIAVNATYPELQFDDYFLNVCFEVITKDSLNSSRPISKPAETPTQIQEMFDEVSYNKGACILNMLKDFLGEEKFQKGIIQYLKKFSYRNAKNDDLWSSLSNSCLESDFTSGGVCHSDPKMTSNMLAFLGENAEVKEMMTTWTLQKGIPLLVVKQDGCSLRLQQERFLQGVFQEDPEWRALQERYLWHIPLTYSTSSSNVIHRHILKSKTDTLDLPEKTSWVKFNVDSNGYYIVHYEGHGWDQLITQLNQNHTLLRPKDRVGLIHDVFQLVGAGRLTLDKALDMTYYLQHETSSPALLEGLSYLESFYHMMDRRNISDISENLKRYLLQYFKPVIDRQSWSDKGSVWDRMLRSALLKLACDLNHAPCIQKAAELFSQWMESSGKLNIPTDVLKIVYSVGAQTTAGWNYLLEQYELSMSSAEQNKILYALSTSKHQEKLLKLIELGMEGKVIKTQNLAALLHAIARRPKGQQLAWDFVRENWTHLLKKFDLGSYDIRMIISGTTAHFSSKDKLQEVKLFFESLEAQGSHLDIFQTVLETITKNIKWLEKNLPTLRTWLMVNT

T1 sequence (P14780 whole entry): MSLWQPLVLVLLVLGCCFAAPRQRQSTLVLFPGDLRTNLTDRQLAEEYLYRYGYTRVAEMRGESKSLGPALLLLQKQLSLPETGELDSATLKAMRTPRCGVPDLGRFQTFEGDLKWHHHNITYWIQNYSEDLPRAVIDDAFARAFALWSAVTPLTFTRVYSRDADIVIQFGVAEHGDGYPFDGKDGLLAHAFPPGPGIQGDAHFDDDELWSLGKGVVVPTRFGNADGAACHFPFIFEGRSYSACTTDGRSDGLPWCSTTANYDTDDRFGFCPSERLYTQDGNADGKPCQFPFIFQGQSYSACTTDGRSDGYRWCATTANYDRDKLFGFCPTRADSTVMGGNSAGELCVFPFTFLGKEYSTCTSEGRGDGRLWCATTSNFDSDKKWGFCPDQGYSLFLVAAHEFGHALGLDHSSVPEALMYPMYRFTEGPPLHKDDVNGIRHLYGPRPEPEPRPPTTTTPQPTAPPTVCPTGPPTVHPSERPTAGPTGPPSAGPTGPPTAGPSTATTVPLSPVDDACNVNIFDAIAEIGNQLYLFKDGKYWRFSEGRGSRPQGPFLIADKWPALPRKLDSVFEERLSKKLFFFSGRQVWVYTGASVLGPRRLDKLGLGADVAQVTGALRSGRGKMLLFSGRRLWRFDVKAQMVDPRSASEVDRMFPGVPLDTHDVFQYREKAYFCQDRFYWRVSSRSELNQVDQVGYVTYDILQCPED
Interstitial collagenase (Homo sapiens), sequence (P03956 whole entry, the tested form may be a part): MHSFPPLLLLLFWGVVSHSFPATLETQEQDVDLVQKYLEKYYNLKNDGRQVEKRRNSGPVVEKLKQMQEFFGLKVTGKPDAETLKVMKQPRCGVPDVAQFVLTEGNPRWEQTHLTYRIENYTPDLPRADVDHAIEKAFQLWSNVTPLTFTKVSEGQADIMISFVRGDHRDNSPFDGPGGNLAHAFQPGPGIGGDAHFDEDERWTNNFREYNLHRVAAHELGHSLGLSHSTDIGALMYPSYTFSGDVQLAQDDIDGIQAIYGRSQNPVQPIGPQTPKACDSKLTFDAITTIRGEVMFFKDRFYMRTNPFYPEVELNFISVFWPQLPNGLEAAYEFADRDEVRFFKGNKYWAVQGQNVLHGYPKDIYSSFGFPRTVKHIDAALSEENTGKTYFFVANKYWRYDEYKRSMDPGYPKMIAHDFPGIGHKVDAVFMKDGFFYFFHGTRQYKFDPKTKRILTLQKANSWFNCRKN
Disintegrin and metalloproteinase domain-containing protein 10 (Homo sapiens), sequence (O14672 whole entry, the tested form may be a part): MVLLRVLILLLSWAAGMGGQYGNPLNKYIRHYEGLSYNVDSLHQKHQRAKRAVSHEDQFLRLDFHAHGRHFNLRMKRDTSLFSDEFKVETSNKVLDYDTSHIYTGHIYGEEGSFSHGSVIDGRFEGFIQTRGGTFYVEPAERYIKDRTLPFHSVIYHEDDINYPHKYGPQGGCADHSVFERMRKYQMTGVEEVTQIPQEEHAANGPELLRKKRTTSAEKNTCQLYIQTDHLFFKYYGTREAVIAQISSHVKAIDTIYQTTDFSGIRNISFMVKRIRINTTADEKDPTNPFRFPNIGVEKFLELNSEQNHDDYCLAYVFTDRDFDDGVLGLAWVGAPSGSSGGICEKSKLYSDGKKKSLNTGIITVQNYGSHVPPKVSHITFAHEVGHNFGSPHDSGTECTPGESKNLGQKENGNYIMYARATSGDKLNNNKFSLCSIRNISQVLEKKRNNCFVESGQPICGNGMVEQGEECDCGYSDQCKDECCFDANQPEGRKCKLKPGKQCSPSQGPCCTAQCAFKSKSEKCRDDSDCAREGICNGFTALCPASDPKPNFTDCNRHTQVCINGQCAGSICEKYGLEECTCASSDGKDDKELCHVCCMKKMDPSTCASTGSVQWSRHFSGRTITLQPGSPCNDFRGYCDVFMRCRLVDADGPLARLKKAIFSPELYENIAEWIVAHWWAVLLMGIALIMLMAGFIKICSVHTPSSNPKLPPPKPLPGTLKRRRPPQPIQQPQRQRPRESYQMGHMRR
Disintegrin and metalloproteinase domain-containing protein 12 (Homo sapiens), sequence (O43184 whole entry, the tested form may be a part): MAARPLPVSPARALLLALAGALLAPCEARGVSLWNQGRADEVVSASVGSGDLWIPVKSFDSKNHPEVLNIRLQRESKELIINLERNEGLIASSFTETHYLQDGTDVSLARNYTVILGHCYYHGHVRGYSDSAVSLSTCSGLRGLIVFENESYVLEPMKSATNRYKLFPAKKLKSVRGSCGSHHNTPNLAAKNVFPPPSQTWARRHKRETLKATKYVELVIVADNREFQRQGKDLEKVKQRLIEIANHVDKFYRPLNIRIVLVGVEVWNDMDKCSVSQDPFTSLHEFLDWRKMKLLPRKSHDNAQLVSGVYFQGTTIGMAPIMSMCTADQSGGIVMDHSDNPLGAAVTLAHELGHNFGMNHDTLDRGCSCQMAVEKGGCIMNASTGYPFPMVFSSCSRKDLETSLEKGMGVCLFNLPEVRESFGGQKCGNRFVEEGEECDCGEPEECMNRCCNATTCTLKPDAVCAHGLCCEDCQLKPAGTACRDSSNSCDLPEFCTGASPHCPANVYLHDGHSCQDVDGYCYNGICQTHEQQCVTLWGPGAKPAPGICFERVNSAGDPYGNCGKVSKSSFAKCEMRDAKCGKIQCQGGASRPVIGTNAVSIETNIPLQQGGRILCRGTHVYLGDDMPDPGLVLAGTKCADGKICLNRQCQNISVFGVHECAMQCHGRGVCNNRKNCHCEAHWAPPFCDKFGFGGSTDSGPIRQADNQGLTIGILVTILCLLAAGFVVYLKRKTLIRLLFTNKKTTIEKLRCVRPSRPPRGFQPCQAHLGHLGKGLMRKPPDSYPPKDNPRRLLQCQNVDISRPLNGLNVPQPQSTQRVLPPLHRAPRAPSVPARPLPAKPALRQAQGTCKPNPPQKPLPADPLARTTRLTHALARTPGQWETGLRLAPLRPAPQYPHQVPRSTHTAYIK
Matrix metalloproteinase-15 (Homo sapiens), sequence (P51511 132-669 limits assumed): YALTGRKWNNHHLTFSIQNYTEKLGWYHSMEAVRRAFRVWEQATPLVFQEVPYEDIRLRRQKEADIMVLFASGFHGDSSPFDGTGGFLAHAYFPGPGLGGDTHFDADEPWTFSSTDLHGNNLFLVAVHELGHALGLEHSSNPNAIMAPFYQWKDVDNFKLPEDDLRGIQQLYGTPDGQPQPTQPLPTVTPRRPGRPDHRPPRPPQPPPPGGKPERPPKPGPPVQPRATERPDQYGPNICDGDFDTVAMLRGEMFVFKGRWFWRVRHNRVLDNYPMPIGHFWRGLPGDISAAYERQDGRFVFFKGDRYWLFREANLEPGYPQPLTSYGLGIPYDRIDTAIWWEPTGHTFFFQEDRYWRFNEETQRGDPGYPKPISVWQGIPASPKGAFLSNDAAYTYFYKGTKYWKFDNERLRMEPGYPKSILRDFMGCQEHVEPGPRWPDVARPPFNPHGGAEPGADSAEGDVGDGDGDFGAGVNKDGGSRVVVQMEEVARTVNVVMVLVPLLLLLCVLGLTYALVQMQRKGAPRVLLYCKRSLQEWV
Neutrophil collagenase, sequence (P22894 101-467 limits assumed): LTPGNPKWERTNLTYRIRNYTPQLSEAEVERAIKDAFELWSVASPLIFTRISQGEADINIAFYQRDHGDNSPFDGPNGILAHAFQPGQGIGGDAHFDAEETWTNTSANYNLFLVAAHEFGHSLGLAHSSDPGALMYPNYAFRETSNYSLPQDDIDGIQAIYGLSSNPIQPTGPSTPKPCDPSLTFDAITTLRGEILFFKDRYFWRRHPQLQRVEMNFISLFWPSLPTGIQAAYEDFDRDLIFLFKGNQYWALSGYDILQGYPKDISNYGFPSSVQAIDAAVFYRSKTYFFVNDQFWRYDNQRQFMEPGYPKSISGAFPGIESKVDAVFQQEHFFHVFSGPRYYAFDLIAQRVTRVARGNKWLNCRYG

Activity [1]	Activity [2]	Activity [3]	Activity [4]	Activity [5]	Activity [6]	Activity [7]	Activity (Neutrophil collagenase)	Activity [8]	Activity [9]	Activity [10]	Activity [11]	Activity [12]	IC50 [13] [µM]	IC50 (Collagenase 3) [µM]	Activity [14]	Compound
inactive	inactive	inactive	inactive	inactive	inactive	inactive	inactive	inactive	inactive	inactive	inactive	inactive	> 100	20	inactive	COc1ccc(CSc2nc(C)cc(O)n2)cc1
inactive	inactive	inactive	inactive	inactive	inactive	inactive	inactive	inactive	inactive	inactive	inactive	inactive	> 100	3.8	inactive	Oc1nc(SCc2ccc(Cl)cc2)nc2c1CCC2
